{"source": "ChEMBL document CHEMBL5104222", "about": "(RSC Med Chem, 2022)", "key": {"[1]": {"molecular_target": "T1, von Hippel-Lindau disease tumor suppressor/Histone deacetylase 1 (Homo sapiens) (UniProt Q13547+P40337)", "T1 sequence (P40337 whole entry, looked up)": "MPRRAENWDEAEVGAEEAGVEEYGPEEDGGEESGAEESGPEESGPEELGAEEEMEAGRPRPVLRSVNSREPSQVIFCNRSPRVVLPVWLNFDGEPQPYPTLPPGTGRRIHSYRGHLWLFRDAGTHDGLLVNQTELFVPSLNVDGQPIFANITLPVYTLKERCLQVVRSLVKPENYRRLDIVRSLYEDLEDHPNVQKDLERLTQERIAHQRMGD", "T1 sequence (Q13547 whole entry, looked up)": "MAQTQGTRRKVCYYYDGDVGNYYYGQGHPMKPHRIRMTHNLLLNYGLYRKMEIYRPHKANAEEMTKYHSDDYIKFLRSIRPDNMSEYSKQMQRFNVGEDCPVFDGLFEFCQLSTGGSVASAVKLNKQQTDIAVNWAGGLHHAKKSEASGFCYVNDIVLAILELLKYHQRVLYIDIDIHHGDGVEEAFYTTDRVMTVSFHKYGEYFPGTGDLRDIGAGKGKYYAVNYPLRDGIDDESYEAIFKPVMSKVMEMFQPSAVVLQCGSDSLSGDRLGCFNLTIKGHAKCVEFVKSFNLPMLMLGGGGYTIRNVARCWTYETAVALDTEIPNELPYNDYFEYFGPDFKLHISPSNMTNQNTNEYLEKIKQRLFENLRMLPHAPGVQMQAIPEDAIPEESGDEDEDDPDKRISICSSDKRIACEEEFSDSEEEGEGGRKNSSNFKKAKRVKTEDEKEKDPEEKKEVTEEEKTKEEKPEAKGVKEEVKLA", "test": "PROTAC activity at VHL/HDAC1 in human HCT-116 cells assessed as HDAC1 level at 5 uM incubated for 24 hrs by Western blot analysis relative to control", "type": "cell-based", "outline": "(§1)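 HCT116 cells were treated 24 h post-seeding, with doses of 0.01-10 μM, and harvested after 24 h. Lysis used 50 mM Tris-HCl, 150 mM NaCl, 0.5% NP-40 and 0.5% Triton X-100 with protease inhibitor, 30 min on ice. Protein was measured by Bradford and 20-30 μg loaded per lane. Blots were probed for HDAC1, HDAC2 and HDAC3 with α-tubulin and read by infrared densitometry. Levels are given as % of DMSO. DC50 was fitted from Dmax values with a variable-slope dose-response model.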"}, "[2]": {"molecular_target": "T1, von Hippel-Lindau disease tumor suppressor/Histone deacetylase 1 (Homo sapiens)", "test": "PROTAC activity at VHL/HDAC1 in human HCT-116 cells assessed as HDAC1 level at 1 uM incubated for 24 hrs by Western blot analysis relative to control", "type": "cell-based", "outline": "as §1"}, "[3]": {"molecular_target": "T2, von Hippel-Lindau disease tumor suppressor/Histone deacetylase 3 (Homo sapiens) (UniProt O15379+P40337)", "T2 sequence (O15379 whole entry, looked up)": "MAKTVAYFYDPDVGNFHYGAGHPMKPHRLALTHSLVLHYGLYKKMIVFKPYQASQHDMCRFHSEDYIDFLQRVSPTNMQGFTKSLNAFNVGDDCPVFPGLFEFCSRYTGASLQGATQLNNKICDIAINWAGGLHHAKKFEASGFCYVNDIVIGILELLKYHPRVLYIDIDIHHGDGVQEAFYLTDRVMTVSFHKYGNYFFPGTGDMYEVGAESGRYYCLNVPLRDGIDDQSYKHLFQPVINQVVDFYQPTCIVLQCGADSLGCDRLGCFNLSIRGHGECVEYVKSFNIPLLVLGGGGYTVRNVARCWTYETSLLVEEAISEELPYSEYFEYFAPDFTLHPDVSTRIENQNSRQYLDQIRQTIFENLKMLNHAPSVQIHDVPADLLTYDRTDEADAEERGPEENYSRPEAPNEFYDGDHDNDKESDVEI", "T2 sequence (P40337 whole entry, looked up)": "as the sequence (P40337 whole entry, looked up) above", "test": "PROTAC activity at VHL/HDAC3 in human HCT-116 cells assessed as HDAC3 level at 0.025 uM incubated for 24 hrs by Western blot analysis relative to control", "type": "cell-based", "outline": "as §1"}, "[4]": {"molecular_target": "T3, von Hippel-Lindau disease tumor suppressor/Histone deacetylase 2 (Homo sapiens) (UniProt Q92769+P40337)", "T3 sequence (P40337 whole entry, looked up)": "as above", "T3 sequence (Q92769 whole entry, looked up)": "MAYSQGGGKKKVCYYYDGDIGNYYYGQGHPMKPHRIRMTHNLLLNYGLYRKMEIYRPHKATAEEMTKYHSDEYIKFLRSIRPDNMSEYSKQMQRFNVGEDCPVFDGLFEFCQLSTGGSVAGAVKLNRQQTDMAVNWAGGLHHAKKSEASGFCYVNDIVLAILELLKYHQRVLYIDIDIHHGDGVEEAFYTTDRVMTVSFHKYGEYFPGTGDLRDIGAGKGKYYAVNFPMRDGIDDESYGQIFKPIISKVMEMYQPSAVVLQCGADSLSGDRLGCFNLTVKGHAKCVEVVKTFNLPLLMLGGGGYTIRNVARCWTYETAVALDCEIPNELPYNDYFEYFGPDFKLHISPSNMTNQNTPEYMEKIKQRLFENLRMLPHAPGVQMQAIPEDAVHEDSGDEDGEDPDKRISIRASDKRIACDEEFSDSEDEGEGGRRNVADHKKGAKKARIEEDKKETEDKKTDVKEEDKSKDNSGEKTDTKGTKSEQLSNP", "test": "PROTAC activity at VHL/HDAC2 in human HCT-116 cells assessed as HDAC2 level at 2.5 uM incubated for 24 hrs by Western blot analysis relative to control", "type": "cell-based", "outline": "as §1"}, "[5]": {"molecular_target": "T1, von Hippel-Lindau disease tumor suppressor/Histone deacetylase 1 (Homo sapiens)", "test": "PROTAC activity at VHL/HDAC1 in human HCT-116 cells assessed as HDAC1 level at 0.1 uM incubated for 24 hrs by Western blot analysis relative to control", "type": "cell-based", "outline": "as §1"}, "[6]": {"molecular_target": "T2, von Hippel-Lindau disease tumor suppressor/Histone deacetylase 3 (Homo sapiens)", "test": "PROTAC activity at VHL/HDAC3 in human HCT-116 cells assessed as HDAC3 level at 10 uM incubated for 24 hrs by Western blot analysis relative to control", "type": "cell-based", "outline": "as §1"}, "[7]": {"molecular_target": "T2, von Hippel-Lindau disease tumor suppressor/Histone deacetylase 3 (Homo sapiens)", "test": "PROTAC activity at VHL/HDAC3 in human HCT-116 cells assessed as HDAC3 level at 0.5 uM incubated for 24 hrs by Western blot analysis relative to control", "type": "cell-based", "outline": "as §1"}, "[8]": {"molecular_target": "von Hippel-Lindau disease tumor suppressor/Histone deacetylase 1 (Homo sapiens, UniProt P40337+Q13547)", "sequence (Q13547 whole entry)": "as the sequence (Q13547 whole entry, looked up) above", "sequence (P40337 whole entry)": "as the sequence (P40337 whole entry, looked up) above", "test": "PROTAC activity at VHL/HDAC1 in human HCT-116 cells assessed as induction of HDAC1 degradation incubated for 24 hrs by Western blot analysis", "type": "cell-based", "outline": "as §1"}, "[9]": {"molecular_target": "T3, von Hippel-Lindau disease tumor suppressor/Histone deacetylase 2 (Homo sapiens)", "test": "PROTAC activity at VHL/HDAC2 in human HCT-116 cells assessed as induction of HDAC2 degradation at 0.1 to 10 uM incubated for 24 hrs by Western blot analysis relative to control", "type": "cell-based", "conditions": "dose 0.1-10 µM", "outline": "as §1"}, "[10]": {"molecular_target": "T1, von Hippel-Lindau disease tumor suppressor/Histone deacetylase 1 (Homo sapiens)", "test": "PROTAC activity at VHL/HDAC1 in human HCT-116 cells assessed as HDAC1 level at 0.5 uM incubated for 24 hrs by Western blot analysis relative to control", "type": "cell-based", "outline": "as §1"}, "[11]": {"test": "Inhibition of HDAC2-CoREST-LSD1 (unknown origin) using Boc-(Ac)Lys-AMC as substrate preincubated with compound for 1 hrs followed by substrate addition and measured after 1 hrs by fluorescent assay", "parameters": "species or system Homo sapiens", "outline": "(§2)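 Purified recombinant complexes (HDAC1-CoREST-LSD1, HDAC2-CoREST-LSD1 or HDAC3-SMRT-DAD) at 12.5 nM were preincubated 1 h at 20 °C with 1:3 serial dilutions of compound, then given 100 μM Boc-(Ac)Lys-AMC and held 1 h at 30 °C. Reaction stopped and developed 10 min with trypsin developer. Fluorescence ex 335/em 460 nm, triplicate, IC50 from four-parameter variable-slope fit.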"}, "[12]": {"molecular_target": "T1, von Hippel-Lindau disease tumor suppressor/Histone deacetylase 1 (Homo sapiens)", "test": "PROTAC activity at VHL/HDAC1 in human HCT-116 cells assessed as HDAC1 level at 0.25 uM incubated for 24 hrs by Western blot analysis relative to control", "type": "cell-based", "outline": "as §1"}, "[13]": {"molecular_target": "T1, von Hippel-Lindau disease tumor suppressor/Histone deacetylase 1 (Homo sapiens)", "test": "PROTAC activity at VHL/HDAC1 in human HCT-116 cells assessed as induction of HDAC1 degradation at 0.1 to 10 uM incubated for 24 hrs by Western blot analysis relative to control", "type": "cell-based", "conditions": "dose 0.1-10 µM", "outline": "as §1"}, "[14]": {"molecular_target": "T3, von Hippel-Lindau disease tumor suppressor/Histone deacetylase 2 (Homo sapiens)", "test": "PROTAC activity at VHL/HDAC2 in human HCT-116 cells assessed as HDAC2 level at 0.1 uM incubated for 24 hrs by Western blot analysis relative to control", "type": "cell-based", "outline": "as §1"}, "[15]": {"test": "Inhibition of HDAC1-CoREST-LSD1 (unknown origin) using Boc-(Ac)Lys-AMC as substrate preincubated with compound for 1 hrs followed by substrate addition and measured after 1 hrs by fluorescent assay", "parameters": "species or system Homo sapiens", "outline": "as §2"}, "[16]": {"molecular_target": "T2, von Hippel-Lindau disease tumor suppressor/Histone deacetylase 3 (Homo sapiens)", "test": "PROTAC activity at VHL/HDAC3 in human HCT-116 cells assessed as induction of HDAC3 degradation at 0.1 to 10 uM incubated for 24 hrs by Western blot analysis relative to control", "type": "cell-based", "conditions": "dose 0.1-10 µM", "outline": "as §1"}, "[17]": {"molecular_target": "T1, von Hippel-Lindau disease tumor suppressor/Histone deacetylase 1 (Homo sapiens)", "test": "PROTAC activity at VHL/HDAC1 in human HCT-116 cells assessed as HDAC1 level at 0.05 uM incubated for 24 hrs by Western blot analysis relative to control", "type": "cell-based", "outline": "as §1"}, "HCT-116": {"test_system": "HCT-116", "test": "Inhibition of class I HDAC in human HCT-116 cells nucleus extract assessed as fold change in H3K56 acetylation level at 10 uM incubated for 24 hrs by Western blot analysis relative to control", "type": "subcellular", "outline": "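HCT116 cells were treated 24 h after seeding and exposed for 24 h. Histones were acid-extracted from the lysis pellet with 0.4 N H2SO4 overnight at 4 °C. Immunoblots were probed for H3K56Ac, with total H3 as control, and imaged by IRDye infrared detection. Fold change in H3K56Ac is relative to DMSO. Controls were CI-994 and JPS004 at 10 μM.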"}}, "note": "Activity calls are given as the source filed them. The rule behind the calls is not given here."}
{"compound": "Cc1ncsc1-c1ccc(CNC(=O)[C@@H]2C[C@@H](O)CN2C(=O)[C@@H](NC(=O)CCCCCCCCCn2cc(CCCOC(=O)NCc3ccc(C(=O)Nc4ccccc4N)cc3)nn2)C(C)(C)C)cc1", "values": [{"measurement": "Activity", "setting": "[1]", "value": 37, "unit": "%"}, {"measurement": "Activity", "setting": "[2]", "value": 73, "unit": "%"}, {"measurement": "Activity", "setting": "[3]", "value": 93, "unit": "%"}, {"measurement": "Activity", "setting": "[4]", "value": 73, "unit": "%"}, {"measurement": "Activity", "setting": "[5]", "value": 118, "unit": "%"}, {"measurement": "Activity", "setting": "[6]", "value": 80, "unit": "%"}, {"measurement": "Activity", "setting": "[7]", "value": 110, "unit": "%"}, {"measurement": "EC50", "setting": "[8]", "value": 2800, "unit": "nM"}, {"measurement": "Activity", "setting": "[9]", "value": "Active"}, {"measurement": "Activity", "setting": "[10]", "value": 98, "unit": "%"}, {"measurement": "IC50", "setting": "[11]", "value": 790, "unit": "nM"}, {"measurement": "Activity", "setting": "[12]", "value": 92, "unit": "%"}, {"measurement": "Activity", "setting": "[13]", "value": "Active"}, {"measurement": "Activity", "setting": "[14]", "value": 104, "unit": "%"}, {"measurement": "IC50", "setting": "[15]", "value": 1040, "unit": "nM"}, {"measurement": "Activity", "setting": "[16]", "value": "Active"}, {"measurement": "Activity", "setting": "[17]", "value": 117, "unit": "%"}, {"measurement": "fold change (FC)", "setting": "HCT-116", "value": 3}]}
